Test [1] can be described thus: OD615 S. cerevisiae growth inhibition, permissive medium, pilot counter-assay, permissive growth control for S. cerevisiae lifespan shortening project (AID 705;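 active means growth inhibition above 25% in both replicates, a cutoff set 3 SD above the mean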). The conditions noted are these: OD615, 24 h, at 10 µM, active compounds read high. Put shortly: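 System: Engineered DeaD yeast | Buffer or medium: SC raffinose/galactose permissive medium | Incubation: Cells pre-grown 4 h, then 24 h compound exposure, 30 °C humidified | Measured by: Absorbance (optical density) at 615 nm | Read-out: Reduction in yeast growth (OD615)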

Test [2] in a line: Restrictive medium S. cerevisiae growth inhibition, OD615, pilot screen of yeast lifespan reduction project, restrictive growth control (AID 706;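 active means growth inhibition above a set limit, 3 SD over mean compound inhibition, in both replicates, cut at about 43% in these data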;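 further: modified DeaD lifespan yeast strain shifted to restrictive glucose medium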). The settings on record: OD615, 48 h, at 10 µM, active compounds read high. Put shortly:
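Material: modified S. cerevisiae; Medium: glucose-based CSMM-D restrictive medium; Compound dosing: one concentration, 10 µM final, 0.25% DMSO; Incubation: 48 h compound exposure at 30 °C; Measured by: OD615.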

Test [3] in a line: viability gain of MRP-1-high H69AR cells under doxorubicin, pilot screen, MRP-1 activator project, CellTiter-Glo, duplicate (AID 807;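 active means viability increase at or above a cutoff of the median across tested compounds plus 3 SD, cut at about 8.5% in these data, passing the limit was not always enough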;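 further: compound pretreatment 18-22 h then 72 h combined with doxorubicin; 0% = doxorubicin alone and 100% = vehicle without doxorubicin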). The settings on record: H69AR viability with doxorubicin, CellTiter-Glo luminescence; at 10 µM; active compounds read high. On the technique in general: In ATP-based viability assays light output follows the ATP content of the culture.
The nature of test [4]: growth suppression of beta-catenin knockout HCT116, pilot screen, human colon tumor cells (AID 823;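 active means cell viability at or below a set limit in both duplicate runs, the limit being the all-compound median minus 4 SD, cut at about 23% in these data, passing the limit was not always enough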;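 further: 0% = wells killed by 20 µM Hyamine and 100% = untreated DMSO cell wells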). The conditions noted are these: CellTiter-Glo, 60 h, at 10 µM, active compounds read low.
Test [5] is described as follows: growth suppression of PTEN-deleted HCT116, pilot screen, cell-based, HCT116 clonal line, CellTiter-Glo (AID 824;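 active means viability at or below 27.92% in each of two runs, the all-compound median minus 4 SD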;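 further: 0% = 20 µM Hyamine control and 100% = vehicle cell control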). The conditions noted are these: 60 h, at 10 µM, active compounds read low.
Test [6] in a line: inhibitors of the yeast RAM network, pilot screen, dse1pr::URA3 reporter, 5-FOA selection (AID 869;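 active means inhibition over a set limit, the all-compound mean plus 3 SD, in both replicate runs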;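 further: 0% = DMSO wells with no growth and 100% = 10 µM 1-NA-PP1 with full growth; RAM network block rescues cells from 5-FOA so hits raise OD615 growth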). The conditions noted are these: S. cerevisiae dse1pr::URA3 5-FOA growth, OD615, 2 d; at 10 µM; active compounds read high; strain carries analog-sensitive mutant Cbk1 kinase.
A short description of test [7]: RAM signaling pathway blockade in yeast – S. cerevisiae, Pdr1DBD-CYC8 efflux-inhibited sensitized strain, primary screen (AID 1298).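 Further: 0% = DMSO untreated cells without growth and 100% = 10 µM 1-NA-PP1 full growth; higher means more yeast growth rescued from 5-FOA killing.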 The settings on record: S. cerevisiae cbk1-as DSE1-URA3 strain, 5-FOA growth OD615, 2 d; at 50 µM; active compounds read high.

The results in this text go back to PubChem BioAssay.

A number with no mark means an inactive call. Results filed as inconclusive are left out. Calls of active or inactive are those of the source.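 How the source made its calls, unless noted: active means RAM network inhibition above 8.4% in each of two replicates, 3 SD over the compound average; inconclusive means above 8.4% inhibition in only one replicate; inactive means 8.4% inhibition or less in each replicate.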

Usually viability stands for a read-out of living cells in per cent, often relative to untreated cells. By inhibition is commonly meant the relative decrease from the control value, in per cent.

`CN(Cc1ccccc1)c1nnc(N)s1`: the growth inhibition is 0.13% in test [1] and -3.49% in test [2]. Moreover, the viability increase in test [3] was -2%. The values for the viability in test [4] and in test [5] were 105% and 102%, respectively. Also, in test [6], the inhibition is 0.935%. Also, in test [7], the RAM network inhibition is 2.5%.
In the case of `O=C(Cn1c(=O)[nH]c2ccsc2c1=O)NC1CCCCC1`, the growth inhibition is -3.32% in test [1] and -5.46% in test [2]. In addition, the viability increase in test [3] was 0.65%. Besides, the results for the viability in test [4] and in test [5] were 94.9% and 93.9%, respectively. Further, the inhibition in test [6] was 1.41%. In addition, in test [7], the RAM network inhibition was -1.43%.
For `COc1cc2c(cc1OC)C1=C(C#N)CN(CC(=O)O)CN1CC2`, the growth inhibition is -0.125% in test [1] and 11.3% in test [2]. Moreover, the viability increase in test [3] is -4.43%. Moreover, the viability in test [4] is 106%; in test [5], 96%. Further, in test [6], the inhibition is 1.7%. Moreover, the RAM network inhibition in test [7] is 1.9%.
Take `CCc1cc(=O)oc2cc(C)cc(O)c12`: the growth inhibition was -16.6% in test [1] and -7.76% in test [2]. The viability increase in test [3] is -1.72%. Further, the figures for the viability in test [4] and in test [5] were 95.3% and 99.8%, respectively. In addition, in test [6], the inhibition is 0.2%. For the same compound, in test [7], the RAM network inhibition was 1.99%.
As for `CN1CCN(CCCNC(=O)c2cc3c(=O)n(C)c4ccccc4c3s2)CC1`, the results for the growth inhibition in test [1] and in test [2] were 0.78% and -4.68%, respectively. Further, the viability increase in test [3] was -7.62%. The figures for the viability in test [4] and in test [5] were 53.1% and 45.6%, respectively. Moreover, the inhibition in test [6] is 0.835%. Besides, in test [7], the RAM network inhibition is 1.14%.
With `CCCCn1c(C(C)NC(=O)CCC)nc2ccccc21` (stereo not drawn), the growth inhibition in test [1] is -1.25%; in test [2] it was -0.375%. Further, in test [3], the viability increase was 1.35%. The viability in test [4] was 86.2%; in test [5], 91%. In addition, the inhibition in test [6] was 0.88%. Besides, the RAM network inhibition in test [7] was 7.23%.
Regarding `CCn1c(CNC(=O)C23CC4CC(CC(C4)C2)C3)nnc1SCC(=O)Nc1nnc(C)s1`, the growth inhibition was 2.36% in test [1] and 24.3% in test [2]. Further, the viability increase in test [3] is 0.62%. Also, the viability is 96.7% in test [4] and 96.9% in test [5]. Moreover, in test [6], the inhibition was 2.5%. In addition, the RAM network inhibition in test [7] is 2.71%.
Turning to `OCCN1CCN(Cc2cc(Br)cc(Br)c2O)CC1`, the figures for the growth inhibition in test [1] and in test [2] were -18.3% and -14%, respectively. Also, the viability increase in test [3] was -2.23%. Further, the viability in test [4] is 92.6%; in test [5] it was 96.3%. In addition, the inhibition in test [6] is 2.87%. Besides, the RAM network inhibition in test [7] was -0.43%.
Consider `CCOc1ccccc1-c1nc(C(N)=O)c2[nH]c(=O)n(-c3ccc(F)cc3)c2n1`, for which the growth inhibition was -8.26% in test [1] and -0.005% in test [2]. In addition, the viability increase in test [3] is -4.08%. For the same compound, the figures for the viability in test [4] and in test [5] were 90.2% and 83.9%, respectively. In addition, the inhibition in test [6] was 0.93%. Also, the RAM network inhibition in test [7] is -0.71%.
As to `CCn1c(CCCNC(=O)c2cccs2)nc2ccccc21`, the figures for the growth inhibition in test [1] and in test [2] were -6.02% and -11.4%, respectively. The viability increase in test [3] is -2.77%. The viability in test [4] was 104%; in test [5], 96.1%. Further, in test [6], the inhibition is 2.48%. The RAM network inhibition in test [7] was 1.95%.
Turning to `CC(=O)N(Cc1ccco1)C1(C(=O)NC2CCCCC2)CCCCC1`, the growth inhibition was -10.7% in test [1] and -22.6% in test [2]. In addition, the viability increase in test [3] is -2.47%. Further, the viability in test [4] is 94.9%; in test [5] it was 94.5%. The inhibition in test [6] was 3.02%. The RAM network inhibition in test [7] is 1.51%.
Take `COc1ccc(Cl)cc1C(=O)Nc1cc(=O)n(C)c(=O)n1C`: the figures for the growth inhibition in test [1] and in test [2] were -16.1% and -29.6%, respectively. Besides, the viability increase in test [3] is -1.06%. The viability is 102% in test [4] and 99.1% in test [5]. Moreover, the inhibition in test [6] was 1.71%. In addition, in test [7], the RAM network inhibition is 2.2%.
On to `O=C(Cn1cc2c(n1)CCCCC2)NCc1ccccc1`, for which the growth inhibition in test [1] is -13.4%; in test [2], 0.525%. Moreover, in test [3], the viability increase was -0.82%. Also, the viability is 102% in test [4] and 86.5% in test [5]. The inhibition in test [6] is 1.06%. Moreover, the RAM network inhibition in test [7] is 3.47%.
`CCN1CCN(CC(=O)Nc2ccc3c(c2)OCCO3)C(=O)C1=O`: the growth inhibition in test [1] was 2.63%; in test [2], 10.1%. Besides, the viability increase in test [3] was 1.13%. The viability in test [4] was 105%; in test [5], 103%. In test [6], the inhibition was 0.675%. The RAM network inhibition in test [7] was 2.49%.
Take `O=C(O)CSc1cccc2cccnc12`: the values for the growth inhibition in test [1] and in test [2] were 15.6% and 44.6% (active), respectively. The viability increase in test [3] is -0.24%. The viability was 96.5% in test [4] and 102% in test [5]. In test [6], the inhibition was 1.17%. Further, in test [7], the RAM network inhibition was 1.05%.
In the case of `COc1ccc(C(=O)/C(C)=N/O)cc1OC`, the growth inhibition in test [1] is -15.6%; in test [2], -1.75%. Besides, the viability increase in test [3] was -0.59%. The results for the viability in test [4] and in test [5] were 90.5% and 88.6%, respectively. Also, the inhibition in test [6] was 1.42%. In addition, in test [7], the RAM network inhibition was 2.98%.
In the case of `Cc1ccc(CC2C(=O)N(c3ncccn3)C(=O)C2C)cc1` (stereo not drawn), the growth inhibition in test [1] is -5.95%; in test [2], -9.6%. Moreover, the viability increase in test [3] was 0.74%. Further, the viability in test [4] is 104%; in test [5] it was 93.1%. Also, in test [6], the inhibition is 0.685%. For the same compound, the RAM network inhibition in test [7] was 1.72%.
Consider `CCCCOC(=O)c1ccc(NS(=O)(=O)c2cc(-c3nnnn3CC)ccc2OC)cc1`, for which the growth inhibition in test [1] is 3.03%; in test [2], 2.27%. The viability increase in test [3] was -2.06%. The viability in test [4] is 91.5%; in test [5], 98%. In addition, in test [6], the inhibition was 0.93%. Moreover, the RAM network inhibition in test [7] is 4.7%.
`COC(=O)c1sc2nc3c(cc2c1N)COC(C)(C)C3`: the growth inhibition was -6.75% in test [1] and -7.37% in test [2]. Moreover, in test [3], the viability increase was -1.54%. In addition, the viability in test [4] is 101%; in test [5] it was 94.1%. In addition, in test [6], the inhibition was 1.19%. Further, the RAM network inhibition in test [7] is 3.17%.
As for `CC(CCCC(C)(C)O)NCCO` (stereo not drawn), the growth inhibition is -9.36% in test [1] and -4.3% in test [2]. In addition, the viability increase in test [3] was 1.25%. The values for the viability in test [4] and in test [5] were 102% and 106%, respectively. In addition, the inhibition in test [6] was 2.67%. Moreover, in test [7], the RAM network inhibition is -0.17%.
In the case of `CC(C)CC(/C(O)=C(\C#N)c1nc2ccccc2[nH]1)N1C(=O)c2ccccc2C1=O` (stereo not drawn), the growth inhibition in test [1] was -13.3%; in test [2], -18.9%. Moreover, in test [3], the viability increase is -2.01%. Besides, the figures for the viability in test [4] and in test [5] were 82% and 73.3%, respectively. In test [6], the inhibition is 3.05%. Besides, in test [7], the RAM network inhibition was 4.23%.
Consider `CCc1cccc(C)c1NC(=O)C1CCCO1` (stereo not drawn), for which the figures for the growth inhibition in test [1] and in test [2] were -5.15% and -1.12%, respectively. The viability increase in test [3] is -3.29%. For the same compound, the viability in test [4] is 87.3%; in test [5], 88.1%. Besides, the inhibition in test [6] is 0.695%. Moreover, the RAM network inhibition in test [7] is 3.57%.
As for `COc1ccc(Cn2nnc3c(=O)[nH]c(C4CCCN(C(=O)c5ccccc5)C4)nc32)cc1` (stereo not drawn), the growth inhibition is -8.47% in test [1] and -8.09% in test [2]. For the same compound, the viability increase in test [3] was -1.66%. The viability was 108% in test [4] and 99.9% in test [5]. In test [6], the inhibition is -0.35%. In test [7], the RAM network inhibition was 3.06%.
For the compound `COc1ccc(NC(=O)c2nc3nc(C)cc(C(F)F)n3n2)cc1OC`, the growth inhibition is -10.9% in test [1] and -6.71% in test [2]. Also, the viability increase in test [3] was 2.09%. Also, the figures for the viability in test [4] and in test [5] were 108% and 102%, respectively. The inhibition in test [6] is 0.885%. In addition, the RAM network inhibition in test [7] was 1.05%.
